Laboratory results as given in ChEMBL document CHEMBL2040780, “Antiarrhythmic properties of phenylpiperazine derivatives of phenytoin with α₁-adrenoceptor affinities” (Bioorg Med Chem, 2012).
Active and inactive are the calls of the source.

How the values were obtained:
Rattus norvegicus [1] = assay: Antiarrhythmic activity in Wistar rat assessed as effect on heart beat at 10 mg/kg, iv after 5 mins; format: functional
Method in brief: (§1)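 Male Wistar rats (180–250 g), anaesthetised with thiopental 60 mg/kg ip. Standard lead II ECG recorded at 50 mm/s just before dosing and at 1, 5 and 15 min after. Heart rate and P–Q, Q–T and QRS intervals were read. n=6 per group, mean ± SEM, one-way ANOVA.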

Rattus norvegicus [2] = assay: Antiarrhythmic activity in Wistar rat assessed as effect on heart beat at 10 mg/kg, iv after 1 min; format: functional; method in brief: as §1
Rattus norvegicus [3] = assay: Hypotensive activity in normotensive Wistar rat assessed as decrease in systolic blood pressure at 2.5 to 10 mg/kg, iv at 1 min; format: organism-based, Artery; design: dose 2.5-10 mg/kg, route intravenous; details: in vivo
Method in brief: (§2)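 Right carotid artery cannulated with heparin-saline-filled tubing for blood pressure recording. After 5 min stabilisation, compound injected iv into the caudal vein (2.5–10 mg/kg, 1 ml/kg). Systolic and diastolic pressure followed for 60 min. n=6 per group, mean ± SEM, one-way ANOVA.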

Rattus norvegicus [4] = assay: Cardiotoxicity in Wistar rat assessed as effect on Q-T interval at 10 mg/kg, iv after 5 mins; format: toxicity, organism-based; design: dose 10 mg/kg, route intravenous; details: in vivo; method in brief: as §1
Rattus norvegicus [5] = assay: Cardiotoxicity in Wistar rat assessed as effect on QRS interval at 10 mg/kg, iv after 5 mins; format: toxicity, organism-based; design: dose 10 mg/kg, route intravenous; details: in vivo; method in brief: as §1
Rattus norvegicus [6] = assay: Cardiotoxicity in Wistar rat assessed as effect on P-Q interval at 10 mg/kg, iv after 1 min; format: toxicity, organism-based; design: dose 10 mg/kg, route intravenous; details: in vivo; method in brief: as §1
Rattus norvegicus [7] = assay: Cardiotoxicity in Wistar rat assessed as effect on QRS interval at 10 mg/kg, iv after 1 min; format: toxicity, organism-based; design: dose 10 mg/kg, route intravenous; details: in vivo; method in brief: as §1
Rattus norvegicus [8] = assay: Cardiotoxicity in Wistar rat assessed as effect on P-Q interval at 10 mg/kg, iv after 5 mins; format: toxicity, organism-based; design: dose 10 mg/kg, route intravenous; details: in vivo; method in brief: as §1
Rattus norvegicus [9] = assay: Cardiotoxicity in Wistar rat assessed as effect on QRS interval at 10 mg/kg, iv after 15 mins; format: toxicity, organism-based; design: dose 10 mg/kg, route intravenous; details: in vivo, 0.25 h; method in brief: as §1
Rattus norvegicus [10] = assay: Cardiotoxicity in Wistar rat assessed as effect on Q-T interval at 10 mg/kg, iv after 1 min; format: toxicity, organism-based; design: dose 10 mg/kg, route intravenous; details: in vivo; method in brief: as §1
Rattus norvegicus [11] = assay: Cardiotoxicity in Wistar rat assessed as effect on P-Q interval at 10 mg/kg, iv after 15 mins; format: toxicity, organism-based; design: dose 10 mg/kg, route intravenous; details: in vivo, 0.25 h; method in brief: as §1
Rattus norvegicus [12] = assay: Antiarrhythmic activity in Wistar rat assessed as effect on heart beat at 10 mg/kg, iv after 15 mins; format: functional; method in brief: as §1
Rattus norvegicus [13] = assay: Antiarrhythmic activity in iv dosed Wistar rat assessed as protection against adrenaline-induced arrhythmia administered 15 mins prior to adrenaline-challenge; format: functional; details: Heart
Method in brief: (§3)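 Szekeres model in male Wistar rats anaesthetised with thiopental (60 mg/kg ip). Test compound given iv in water (2.5–10 mg/kg) 15 min before adrenaline 20 µg/kg iv. Scored for extrasystoles, bigeminy and mortality; activity means no premature beats and inhibited arrhythmia versus controls.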

Rattus norvegicus [14] = assay: Antiarrhythmic activity in Wistar rat assessed as protection against adrenaline-induced bigeminy at 2.5 to 10 mg/kg, iv administered 15 mins prior to adrenaline-challenge; format: functional, organism-based; details: Heart; method in brief: as §3
Rattus norvegicus [15] = assay: Antiarrhythmic activity in barium chloride-induced Wistar rat arrhythmia model assessed as protection against mortality at 2.5 to 10 mg/kg, iv administered 15 mins prior to barium chloride-challenge; format: functional, organism-based; details: Heart
Method in brief: (§4)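 Szekeres model in male Wistar rats. Activity is gradual disappearance of arrhythmia with restored sinus rhythm; protection against disturbances and death scored. Groups of 6 animals.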

[16] = target: T1, Adrenergic receptor alpha-1 (Rattus norvegicus, UniProt P15823+P23944+P43140); assay: Displacement of [3H]prazosin from alpha1 adrenoceptor in rat cerebral cortex after 30 mins by microbeta scintillation counting; format: tissue-based
T1 sequence (P15823 whole entry): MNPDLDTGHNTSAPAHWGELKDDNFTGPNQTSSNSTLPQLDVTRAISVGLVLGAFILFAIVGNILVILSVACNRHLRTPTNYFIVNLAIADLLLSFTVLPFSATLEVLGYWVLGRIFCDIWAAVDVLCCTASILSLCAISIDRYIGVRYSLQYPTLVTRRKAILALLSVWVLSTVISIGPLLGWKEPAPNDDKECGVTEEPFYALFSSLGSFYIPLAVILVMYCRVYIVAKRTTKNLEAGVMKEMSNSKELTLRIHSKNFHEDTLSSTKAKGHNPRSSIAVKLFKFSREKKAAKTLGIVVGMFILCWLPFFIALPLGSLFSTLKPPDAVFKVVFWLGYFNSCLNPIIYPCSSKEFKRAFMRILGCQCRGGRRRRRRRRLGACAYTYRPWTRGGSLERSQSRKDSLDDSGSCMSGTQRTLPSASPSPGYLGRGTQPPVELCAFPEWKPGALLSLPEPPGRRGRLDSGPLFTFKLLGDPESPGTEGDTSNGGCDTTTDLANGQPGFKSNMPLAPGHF
T1 sequence (P23944 whole entry): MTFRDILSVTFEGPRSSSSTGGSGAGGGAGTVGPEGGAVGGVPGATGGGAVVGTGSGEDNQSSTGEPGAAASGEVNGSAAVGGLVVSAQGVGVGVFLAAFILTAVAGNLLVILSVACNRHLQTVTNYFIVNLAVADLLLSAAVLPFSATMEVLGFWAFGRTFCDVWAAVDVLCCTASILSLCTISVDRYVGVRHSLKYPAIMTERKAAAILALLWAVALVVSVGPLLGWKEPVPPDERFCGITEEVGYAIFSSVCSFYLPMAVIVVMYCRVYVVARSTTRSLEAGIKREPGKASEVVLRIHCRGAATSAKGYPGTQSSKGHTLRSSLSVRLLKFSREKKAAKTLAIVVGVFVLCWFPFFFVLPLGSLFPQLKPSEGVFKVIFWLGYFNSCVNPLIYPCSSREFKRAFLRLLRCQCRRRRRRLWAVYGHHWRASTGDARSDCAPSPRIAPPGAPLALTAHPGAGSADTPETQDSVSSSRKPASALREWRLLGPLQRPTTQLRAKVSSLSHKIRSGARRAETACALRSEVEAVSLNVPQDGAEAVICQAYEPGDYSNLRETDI
T1 sequence (P43140 whole entry): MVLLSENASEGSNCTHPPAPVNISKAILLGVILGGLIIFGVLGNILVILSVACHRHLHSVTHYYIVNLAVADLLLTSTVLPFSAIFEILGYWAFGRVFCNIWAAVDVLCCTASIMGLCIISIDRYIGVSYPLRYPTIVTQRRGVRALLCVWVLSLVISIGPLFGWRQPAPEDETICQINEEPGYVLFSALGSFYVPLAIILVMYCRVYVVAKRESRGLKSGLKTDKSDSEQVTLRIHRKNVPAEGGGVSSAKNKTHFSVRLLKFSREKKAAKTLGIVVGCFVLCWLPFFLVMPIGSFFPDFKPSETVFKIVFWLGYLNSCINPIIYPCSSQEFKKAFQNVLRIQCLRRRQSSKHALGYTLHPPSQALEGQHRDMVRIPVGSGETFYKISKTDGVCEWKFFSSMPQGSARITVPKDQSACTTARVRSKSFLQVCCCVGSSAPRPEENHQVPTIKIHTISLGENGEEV
Method in brief: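 Rat cerebral cortex homogenised in ice-cold 50 mM Tris-HCl (pH 7.6 at 25 °C), washed twice at 20000×g and resuspended at 10 mg wet weight/ml. Incubated with [3H]prazosin (19.5 Ci/mmol) and test compound for 30 min at 25 °C. Nonspecific binding defined with 10 µM phentolamine. GF/B filtration, scintillation counting, three-parameter logistic competition fit.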

Rattus norvegicus [17] = assay: Antiarrhythmic activity in Wistar rat assessed as protection against adrenaline-induced extrasystoles at 2.5 to 10 mg/kg, iv administered 15 mins prior to adrenaline-challenge; format: functional, organism-based; details: Heart; method in brief: as §3
Rattus norvegicus [18] = assay: Hypotensive activity in normotensive Wistar rat assessed as decrease in diastolic blood pressure at 2.5 to 10 mg/kg, iv at 1 min; format: organism-based, Artery; design: dose 2.5-10 mg/kg, route intravenous; details: in vivo; method in brief: as §2
Rattus norvegicus [19] = assay: Hypotensive activity in normotensive Wistar rat assessed as decrease in systolic blood pressure at 2.5 to 10 mg/kg, iv after 1 min measured up to 60 mins; format: organism-based, Artery; design: dose 2.5-10 mg/kg, route intravenous; details: in vivo; method in brief: as §2
Rattus norvegicus [20] = assay: Cardiotoxicity in Wistar rat assessed as effect on Q-T interval at 10 mg/kg, iv after 15 mins; format: toxicity, organism-based; design: dose 10 mg/kg, route intravenous; details: in vivo, 0.25 h; method in brief: as §1
Rattus norvegicus [21] = assay: Hypotensive activity in normotensive Wistar rat assessed as decrease in diastolic blood pressure at 2.5 to 10 mg/kg, iv after 1 min measured up to 60 mins; format: organism-based, Artery; design: dose 2.5-10 mg/kg, route intravenous; details: in vivo; method in brief: as §2
Rattus norvegicus [22] = assay: Antiarrhythmic activity in dosed Wistar rat assessed as protection against barium chloride-induced fibrillation administered 15 mins prior to barium chloride-challenge; format: functional; details: Heart; method in brief: as §4
Rattus norvegicus [23] = assay: Antiarrhythmic activity in iv dosed barium chloride-induced Wistar rat arrhythmia model assessed as protection against mortality administered 15 mins prior to barium chloride-challenge; format: functional; details: Heart
Method in brief: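 Male Wistar rats (180–250 g), groups of 6. Activity criterion: gradual disappearance of arrhythmia and restoration of sinus rhythm; protection against heart disturbances and death scored.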

Rattus norvegicus [24] = assay: Antiarrhythmic activity in iv dosed Wistar rat assessed as protection against barium chloride-induced extrasystoles administered 15 mins prior to barium chloride-challenge; format: functional; details: Heart; method in brief: as §4

SMILES	Activity (Rattus norvegicus [1])	Activity (Rattus norvegicus [2])	Activity (Rattus norvegicus [3])	Activity (Rattus norvegicus [4])	Activity (Rattus norvegicus [5])	Activity (Rattus norvegicus [6])	Activity (Rattus norvegicus [7])	Activity (Rattus norvegicus [8])	Activity (Rattus norvegicus [9])	Activity (Rattus norvegicus [10])	Activity (Rattus norvegicus [11])	Activity (Rattus norvegicus [12])	ED50 (Rattus norvegicus [13])	Activity (Rattus norvegicus [14])	Activity (Rattus norvegicus [15])	Activity (Rattus norvegicus [17])	Activity (Rattus norvegicus [18])	Activity (Rattus norvegicus [19])	Activity (Rattus norvegicus [20])	Activity (Rattus norvegicus [21])	further results
COC(=O)CN1C(=O)N(CCCCN2CCN(c3ccccc3OC)CC2)C(c2ccccc2)(c2ccccc2)C1=O.Cl	354.3 min⁻¹	355.8 min⁻¹	Toxic	73.3 ms	19.3 ms	62.6 ms	19.6 ms	63.3 ms	19.5 ms	74.6 ms	62.8 ms	357.8 min⁻¹	1.8 mg/kg	Active	Active	Active	Toxic	Non-toxic	75.6 ms	Non-toxic	Ki [16]: 25 nM; pKi [16]: 7.6
CCOC(=O)C(C)N1C(=O)N(CC(O)CN2CCN(c3ccccc3OC)CC2)C(c2ccccc2)(c2ccccc2)C1=O.Cl (racemic)	–	–	–	–	–	–	–	–	–	–	–	–	0.41 mg/kg	Active	Active	Active	–	–	–	–	–
COC(=O)CN1C(=O)N(CC(O)CN2CCN(c3ccccc3OC)CC2)C(c2ccccc2)(c2ccccc2)C1=O.Cl (racemic)	262 min⁻¹	268 min⁻¹	Toxic	76 ms	18 ms	64 ms	20 ms	63 ms	17 ms	98 ms	63 ms	261 min⁻¹	0.69 mg/kg	Active	–	Active	Toxic	Non-toxic	74 ms	Non-toxic	Activity (Rattus norvegicus [22]): inactive; Activity (Rattus norvegicus [23]): inactive; Activity (Rattus norvegicus [24]): inactive
COC(=O)C(C)N1C(=O)N(CC(O)CN2CCN(c3ccccc3OC)CC2)C(c2ccccc2)(c2ccccc2)C1=O.Cl (racemic)	363 min⁻¹	350 min⁻¹	Toxic	81 ms	15 ms	57 ms	16 ms	55 ms	16 ms	82 ms	57 ms	362 min⁻¹	0.36 mg/kg	Active	–	Active	Toxic	Non-toxic	82 ms	Non-toxic	Activity (Rattus norvegicus [22]): inactive; Activity (Rattus norvegicus [23]): inactive; Activity (Rattus norvegicus [24]): inactive
